# Laboratory results taken from ChEMBL document CHEMBL1817567, “Design of benzimidazole- and benzoxazole-2-thione derivatives as inhibitors of bacterial hyaluronan lyase” (Eur J Med Chem, 2011).
# pIC50: −log10 of the molar value. Active and inactive are the calls of the source. No cut-off for these calls is given here.
# Columns and labels:
# [1] = target: T1, Hyaluronidase (Bos taurus) (UniProt Q8SQG8+Q5E985); test: Inhibition of bovine testes hyaluronidase at 130 uM after 30 mins at pH 5 by turbidimetric analysis; format: protein assay
# [2] = Aqueous solubility of the compound in water; format: physicochemical
# In short: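 Turbidity at 600 nm of test compound in DMSO added to citrate–phosphate buffer (pH 5 and pH 7.4), water and BSA (0.2 mg/ml stock), at various concentrations, read against a water reference. Enzyme testing used only concentrations showing no turbidity.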
# [3] = target: T1, Hyaluronidase (Bos taurus); test: Inhibition of bovine testes hyaluronidase at 460 uM after 30 mins at pH 5 by turbidimetric analysis; format: protein assay
# [4] = target: T1, Hyaluronidase (Bos taurus); test: Inhibition of bovine testes hyaluronidase at 380 uM after 30 mins at pH 5 by turbidimetric analysis; format: protein assay
# Streptococcus agalactiae [5] = test: Inhibition of Streptococcus agalactiae 4755 hyaluronidase at 1000 uM after 3 hrs at pH 7.4 by turbidimetric analysis
# In short: (§1)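 Same turbidimetric hyaluronan-lyase assay at pH 7.4 (citrate–phosphate/NaCl): SagHyal4755 2.9 ng, hyaluronan (2 mg/ml stock), BSA, 3.8% DMSO final, 3 h at 37 °C. CTAB (2.5%, in 0.5 M NaOH) precipitation, 20 min at 25 °C, A600. Activity scaled between no-inhibitor and no-enzyme samples.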
# [6] = target: T1, Hyaluronidase (Bos taurus); test: Inhibition of bovine testes hyaluronidase at 400 uM after 30 mins at pH 5 by turbidimetric analysis; format: protein assay
# [7] = target: T1, Hyaluronidase (Bos taurus); test: Inhibition of bovine testes hyaluronidase at 49 uM after 30 mins at pH 5 by turbidimetric analysis; format: protein assay
# [8] = target: T1, Hyaluronidase (Bos taurus); test: Inhibition of bovine testes hyaluronidase at 3800 uM after 30 mins at pH 5 by turbidimetric analysis; format: protein assay
# [9] = target: T1, Hyaluronidase (Bos taurus); test: Inhibition of bovine testes hyaluronidase at 63 uM after 30 mins at pH 5 by turbidimetric analysis; format: protein assay
# [10] = target: T1, Hyaluronidase (Bos taurus); test: Inhibition of bovine testes hyaluronidase at 200 uM after 30 mins at pH 5 by turbidimetric analysis; format: protein assay
# [11] = target: T1, Hyaluronidase (Bos taurus); test: Inhibition of bovine testes hyaluronidase at 190 uM after 30 mins at pH 5 by turbidimetric analysis; format: protein assay
# [12] = target: T1, Hyaluronidase (Bos taurus); test: Inhibition of bovine testes hyaluronidase at 150 uM after 30 mins at pH 5 by turbidimetric analysis; format: protein assay
# [13] = target: T1, Hyaluronidase (Bos taurus); test: Inhibition of bovine testes hyaluronidase at 100 uM after 30 mins at pH 5 by turbidimetric analysis; format: protein assay
# [14] = target: T1, Hyaluronidase (Bos taurus); test: Inhibition of bovine testes hyaluronidase at 4200 uM after 30 mins at pH 5 by turbidimetric analysis; format: protein assay
# [15] = target: T1, Hyaluronidase (Bos taurus); test: Inhibition of bovine testes hyaluronidase at 170 uM after 30 mins at pH 5 by turbidimetric analysis; format: protein assay
# [16] = target: T1, Hyaluronidase (Bos taurus); test: Inhibition of bovine testes hyaluronidase at 180 uM after 30 mins at pH 5 by turbidimetric analysis; format: protein assay
# [17] = target: T1, Hyaluronidase (Bos taurus); test: Inhibition of bovine testes hyaluronidase at 80 uM after 30 mins at pH 5 by turbidimetric analysis; format: protein assay
# [18] = target: T1, Hyaluronidase (Bos taurus); test: Inhibition of bovine testes hyaluronidase at 2000 uM after 30 mins at pH 5 by turbidimetric analysis; format: protein assay
# Streptococcus agalactiae [19] = test: Inhibition of Streptococcus agalactiae 4755 hyaluronidase at 400 uM after 30 mins at pH 5.0 by turbidimetric analysis
# In short: (§2)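 SagHyal4755 (2.9 ng) with BSA and hyaluronan (2 mg/ml stock) in citrate–phosphate/NaCl buffer pH 5.0, 3.8% DMSO final, 30 min at 37 °C. Stopped by alkaline 2.5% CTAB, then 20 min at 25 °C. Residual-substrate turbidity read at 600 nm; no-inhibitor sample = 100%, no-enzyme sample = 0% activity. Enzyme-free compound controls were run.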
# Streptococcus agalactiae [20] = test: Inhibition of Streptococcus agalactiae 4755 hyaluronidase at 4200 uM after 30 mins at pH 5.0 by turbidimetric analysis; in short: as §2
# Streptococcus agalactiae [21] = test: Inhibition of Streptococcus agalactiae 4755 hyaluronidase at 4200 uM after 3 hrs at pH 7.4 by turbidimetric analysis; in short: as §1
# [22] = Inhibition of Streptococcus agalactiae 4755 hyaluronidase at pH 5.0 after 30 mins by turbidimetric analysis; in short: as §2
# Streptococcus agalactiae [23] = test: Inhibition of Streptococcus agalactiae 4755 hyaluronidase at 2000 uM after 3 hrs at pH 7.4 by turbidimetric analysis; in short: as §1
# [24] = Inhibition of Streptococcus agalactiae 4755 hyaluronidase after 30 mins by turbidimetric analysis; in short: as §2
# Streptococcus agalactiae [25] = test: Inhibition of Streptococcus agalactiae 4755 hyaluronidase at 2000 uM after 30 mins at pH 5.0 by turbidimetric analysis; in short: as §2
# [26] = Inhibition of Streptococcus agalactiae 4755 hyaluronidase at pH 7.4 after 3 hrs by turbidimetric analysis; in short: as §1
# Streptococcus agalactiae [27] = test: Inhibition of Streptococcus agalactiae 4755 hyaluronidase at 300 uM after 3 hrs at pH 7.4 by turbidimetric analysis; in short: as §1
# Streptococcus agalactiae [28] = test: Inhibition of Streptococcus agalactiae 4755 hyaluronidase at 150 uM after 30 mins at pH 5.0 by turbidimetric analysis; in short: as §2
# Streptococcus agalactiae [29] = test: Inhibition of Streptococcus agalactiae 4755 hyaluronidase at 200 uM after 3 hrs at pH 7.4 by turbidimetric analysis; in short: as §1
# Streptococcus agalactiae [30] = test: Inhibition of Streptococcus agalactiae 4755 hyaluronidase at 80 uM after 30 mins at pH 5.0 by turbidimetric analysis; in short: as §2
# Streptococcus agalactiae [31] = test: Inhibition of Streptococcus agalactiae 4755 hyaluronidase at 63 uM after 30 mins at pH 5.0 by turbidimetric analysis; in short: as §2
# [32] = Inhibition of Streptococcus agalactiae 4755 hyaluronidase at pH 5.0; in short: as §2
# [33] = Inhibition of Streptococcus agalactiae 4755 hyaluronidase at pH 7.4; in short: as §1
# Streptococcus agalactiae [34] = test: Inhibition of Streptococcus agalactiae 4755 hyaluronidase at 130 uM after 30 mins at pH 5.0 by turbidimetric analysis; in short: as §2
# [35] = Inhibition of Streptococcus agalactiae hyaluronidase
# T1 sequence (Q5E985 whole entry, looked up): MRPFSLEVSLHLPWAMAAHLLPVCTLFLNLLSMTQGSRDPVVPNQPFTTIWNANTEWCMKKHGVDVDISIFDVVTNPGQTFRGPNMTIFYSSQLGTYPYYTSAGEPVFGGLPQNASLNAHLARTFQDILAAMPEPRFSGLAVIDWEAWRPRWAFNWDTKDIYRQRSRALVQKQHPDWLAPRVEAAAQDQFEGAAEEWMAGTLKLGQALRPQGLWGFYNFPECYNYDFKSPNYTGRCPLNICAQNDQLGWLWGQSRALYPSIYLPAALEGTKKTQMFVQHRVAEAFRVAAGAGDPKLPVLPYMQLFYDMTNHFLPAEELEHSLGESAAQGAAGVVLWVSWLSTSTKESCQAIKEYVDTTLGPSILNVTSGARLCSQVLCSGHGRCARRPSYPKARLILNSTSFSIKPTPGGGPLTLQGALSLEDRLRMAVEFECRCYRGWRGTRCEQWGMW
# T1 sequence (Q8SQG8 whole entry, looked up): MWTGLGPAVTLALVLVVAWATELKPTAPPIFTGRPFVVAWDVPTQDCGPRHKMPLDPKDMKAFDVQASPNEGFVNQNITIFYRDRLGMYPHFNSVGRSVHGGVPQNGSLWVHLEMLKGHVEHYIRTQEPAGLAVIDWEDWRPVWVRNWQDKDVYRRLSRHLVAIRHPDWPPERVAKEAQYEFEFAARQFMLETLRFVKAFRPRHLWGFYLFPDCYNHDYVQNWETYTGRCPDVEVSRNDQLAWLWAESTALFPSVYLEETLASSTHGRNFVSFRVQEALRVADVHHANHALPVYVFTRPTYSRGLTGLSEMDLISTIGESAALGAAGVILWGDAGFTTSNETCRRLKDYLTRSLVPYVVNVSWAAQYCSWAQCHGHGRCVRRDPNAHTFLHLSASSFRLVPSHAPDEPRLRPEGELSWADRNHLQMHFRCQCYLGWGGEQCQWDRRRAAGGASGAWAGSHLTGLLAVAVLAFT
Compound,inhibition [1],solubility [2] [µM],inhibition [3],inhibition [4],inhibition [6],inhibition [7],inhibition [8],inhibition [9],inhibition [10],inhibition [11],inhibition [12],inhibition [13],inhibition [14],inhibition [15],inhibition [16],inhibition [17],inhibition [18],pIC50 [26],further results
CCn1c(=S)oc2ccccc21,inactive,400,inactive,inactive,inactive,inactive,inactive,inactive,inactive,inactive,inactive,inactive,inactive,inactive,inactive,inactive,inactive,,inhibition (Streptococcus agalactiae [5]): 17%; inhibition (Streptococcus agalactiae [19]): 46%
CCn1c(S)nc2ccccc21,inactive,4200,inactive,inactive,inactive,inactive,inactive,inactive,inactive,inactive,inactive,inactive,inactive,inactive,inactive,inactive,inactive,,inhibition (Streptococcus agalactiae [20]): 19%; inhibition (Streptococcus agalactiae [21]): 28%
COC(=O)c1ccc2oc(=S)[nH]c2c1,inactive,,inactive,inactive,inactive,inactive,inactive,inactive,inactive,inactive,inactive,inactive,inactive,inactive,inactive,inactive,inactive,,pIC50 [22]: 2.89; inhibition (Streptococcus agalactiae [23]): 27%
CCCCCCCCCCCCCCCC(=O)OC[C@H](O)[C@H]1OC(=O)C(O)=C1O [ASCORBYL PALMITATE],inactive,,inactive,inactive,inactive,inactive,inactive,inactive,inactive,inactive,inactive,inactive,inactive,inactive,inactive,inactive,inactive,,pIC50 [22]: 5.38; pIC50 [24]: 5.38
CC(=O)n1c(=O)oc2ccccc21,inactive,2000,inactive,inactive,inactive,inactive,inactive,inactive,inactive,inactive,inactive,inactive,inactive,inactive,inactive,inactive,inactive,2.83,inhibition (Streptococcus agalactiae [25]): inactive
CCCCCC(=O)n1c(=O)oc2ccccc21,inactive,150,inactive,inactive,inactive,inactive,inactive,inactive,inactive,inactive,inactive,inactive,inactive,inactive,inactive,inactive,inactive,,inhibition (Streptococcus agalactiae [27]): inactive; inhibition (Streptococcus agalactiae [28]): inactive
O=C(/C=C/c1ccccc1)n1c(=S)oc2ccccc21,inactive,80,inactive,inactive,inactive,inactive,inactive,inactive,inactive,inactive,inactive,inactive,inactive,inactive,inactive,inactive,inactive,,inhibition (Streptococcus agalactiae [29]): 36%; inhibition (Streptococcus agalactiae [30]): 9%
CCCCCCCCCCCCCCCC(=O)n1c(=S)oc2ccccc21,inactive,63,inactive,inactive,inactive,inactive,inactive,inactive,inactive,inactive,inactive,inactive,inactive,inactive,inactive,inactive,inactive,4.77,inhibition (Streptococcus agalactiae [31]): 23%
CCCCCCCCCCn1c(-c2ccc(OS(N)(=O)=O)cc2)cc2ccc(OS(N)(=O)=O)cc21,inactive,,inactive,inactive,inactive,inactive,inactive,inactive,inactive,inactive,inactive,inactive,inactive,inactive,inactive,inactive,inactive,4.80,pIC50 [22]: 4.96; pIC50 [32]: 4.96; pIC50 [33]: 4.80
CCCCCC(=O)n1c(=S)oc2ccccc21,inactive,130,inactive,inactive,inactive,inactive,inactive,inactive,inactive,inactive,inactive,inactive,inactive,inactive,inactive,inactive,inactive,4.54,inhibition (Streptococcus agalactiae [34]): 51%
CC1(C)[C@@H](O)CC[C@]2(C)[C@H]3C(=O)C=C4[C@@H]5C[C@@](C)(C(=O)O)CC[C@]5(C)CC[C@@]4(C)[C@]3(C)CC[C@@H]12 [ENOXOLONE],,,,,,,,,,,,,,,,,,,pIC50 [35]: 4.22
